Measured values pooled from the literature.
CDK2: Cyclin-dependent kinase 2 (CDK2, Homo sapiens, UniProt P24941)
CDK2 with cyclin A: Cyclin-dependent kinase 2, with cyclin A (CDK2, Homo sapiens, UniProt P24941)
CDK2 with cyclin E: Cyclin-dependent kinase 2, with cyclin E (CDK2, Homo sapiens, UniProt P24941)

| SMILES | target | test | conditions | endpoint | result |
| --- | --- | --- | --- | --- | --- |
| CS(=O)(=O)c1cc(C2(NC(=O)c3cncc4c3cnn4-c3ccc(F)cc3)CC2)ccn1 | CDK2 | cell-free assay, competition with immobilised ligand | 1 µM | remaining binding | 94% |
| CCC1(CC)NC(=O)c2c(c3ccc(Cl)c(Cl)c3n2C)C1C#N (stereo not drawn) | CDK2 | thermal stability, DSF | 10 µM | ΔTm | -0.4 °C |
| NS(=O)(=O)c1cc(NC(=O)Cc2ccccc2)ccc1Oc1cccc(Cl)c1 | CDK2 | cell-free assay, competition with immobilised ligand | 1 µM | remaining binding | 100% |
| CS(=O)(=O)CCNCc1ccc(-c2ccc3ncnc(Nc4ccc(OCc5cccc(F)c5)c(Cl)c4)c3c2)o1 | CDK2 with cyclin A | cell-free assay | 0.5 µM | remaining signal | 94.5% |
| Cc1ccc(C(=O)NCc2ccsc2)cc1C#Cc1cn(C(C)C)c2ncnc(N)c12 | CDK2 with cyclin A | enzyme activity, inhibitor | 1 µM | activity vs control | 94% |
| CC(C)[C@H](CO)Nc1nc(Nc2cccc(Cl)c2)c2ncn(C(C)C)c2n1 | CDK2 with cyclin A | cell-free assay | 0.5 µM | remaining signal | 6.91% |
| Cn1c2c(c3ccc(Cl)c(Cl)c31)C(C#N)C1(CCCC1)NC2=O (stereo not drawn) | CDK2 | thermal stability, DSF | 10 µM | ΔTm | -0.5 °C |
| COc1cc2c(Nc3ccc(Br)cc3F)ncnc2cc1OCC1CCN(C)CC1 | CDK2 with cyclin E | cell-free assay | 0.5 µM | remaining signal | 101% |
| FC(F)(F)Oc1cccc(-c2cnc3ccc(-c4ccncc4)nn23)c1 | CDK2 with cyclin A | enzyme activity, inhibitor, radiometric | 1 µM | activity vs control | 26% |
| O=C(Nc1cnn(-c2csc(C(=O)NC3COC3)c2)c1)Nc1ccccc1Cl | CDK2 with cyclin E | enzyme activity, inhibitor | 5 µM | remaining activity | 99% |
| O=C1NC(=O)c2cc(Nc3ccc(F)cc3)c(Nc3ccc(F)cc3)cc21 | CDK2 with cyclin E | cell-free assay | 0.5 µM | remaining signal | 94.3% |
| Cn1cc(Cl)c2c(Oc3c(F)cc(Nc4cc(Cl)nc(N)n4)cc3F)ccnc21 | CDK2 | cell-free assay, competition with immobilised ligand | 0.1 µM | remaining binding | 100% |
| CC(C)c1ccc(NC(=O)c2cccs2)c(-c2nc3ccccc3[nH]c2=O)c1 | CDK2 with cyclin A | enzyme activity, inhibitor | 1 µM | activity vs control | 96% |
| Cc1ccc(NC(=O)c2ccc(C)c(C(F)(F)F)c2)cc1C#Cc1nn(C2CCC(O)CC2)c2ncnc(N)c12 (stereo not drawn) | CDK2 with cyclin A | cell-free assay | 10 µM | remaining signal | 100% |
| N#CC1c2c([nH]c3c(Cl)c(Cl)ccc23)C(=O)NC12CCCCC2 (racemic) | CDK2 | thermal stability, DSF | 10 µM | ΔTm | -0.6 °C |
| O=C1Cc2c([nH]c3ccc(Br)cc23)-c2ccccc2N1 | CDK2 with cyclin E | cell-free assay | 0.5 µM | remaining signal | 51.9% |
| Cc1sc(C(=O)NC2COC2)cc1-n1cc(NC(=O)Nc2c(F)cccc2Cl)cn1 | Cyclin-dependent kinase 2, with cyclin O (CDK2, Homo sapiens, UniProt P24941) | enzyme activity, inhibitor | 10 µM | remaining activity | 105% |

| SMILES | target | test | conditions | endpoint | result |
| --- | --- | --- | --- | --- | --- |
| Cc1c[nH]c2nccc(Oc3c(F)cc(Nc4cc(Cl)nc(N)n4)cc3F)c12 | CDK2 | cell-free assay, competition with immobilised ligand | 0.1 µM | remaining binding | 99% |
| COc1cc2c(cc1OC)-c1[nH]nc(Nc3cccc(F)c3)c1C2 | CDK2 with cyclin A | cell-free assay | 0.5 µM | remaining signal | 87.5% |
| O=C(Nc1cnn(-c2csc(C(=O)NC3COC3)c2)c1)Nc1c(F)cccc1Cl | CDK2 with cyclin A | enzyme activity, inhibitor | 5 µM | remaining activity | 93.8% |
| O=C1Nc2ccc(Cl)cc2C1=Cc1cc(Cl)c(O)c(Cl)c1 | CDK2 with cyclin E | cell-free assay | 0.5 µM | remaining signal | 90% |
| CN(C(=O)c1ccccc1)c1cc(N(C)c2ccc3c(c2)CCc2ccc(C(=O)NCCN4CCOCC4)cc2C3=O)ccc1F | CDK2 | cell-free assay, competition with immobilised ligand | 1 µM | remaining binding | 96% |
| CN(C)C1CCN(CC#Cc2nn(C3CCCC3)c3nc(NCc4ccccc4)ncc23)C1 (stereo not drawn) | CDK2 with cyclin A | enzyme activity, inhibitor, FRET | 1 µM | inhibition | 9% |
| CN(c1ccnc(CNc2nc(Nc3ccc4c(c3)CC(=O)N4)ncc2C(F)(F)F)n1)S(C)(=O)=O | CDK2 | cell-free assay, competition with immobilised ligand | 1 µM | remaining binding | 89% |
| CN1CCC2(CC1)NC(=O)c1c(c3ccc(Cl)c(Cl)c3n1C)C2C#N (racemic) | CDK2 | thermal stability, DSF | 10 µM | ΔTm | 0.1 °C |
| N#Cc1c(NC(=O)c2cccc3ccccc23)sc2c1CCCC2 | CDK2 with cyclin A | cell-free assay | 0.5 µM | remaining signal | 100% |
| CCN1CCC2(CC1)NC(=O)c1c(c3ccc(Cl)c(Cl)c3n1C)C2C#N (racemic) | CDK2 | thermal stability, DSF | 10 µM | ΔTm | 0 °C |
| Cc1nc(N2CC[C@@H](O)C2)ncc1-c1cc(C(F)(F)F)cc2[nH]ncc12 | CDK2 | binding, competition with immobilised ligand | 1 µM | remaining binding | 94% |
| CC(C)(O)[C@H]1CC[C@H](Nc2ccc3ncc(-c4cccc(C(F)(F)F)c4)n3n2)CC1 | Cyclin-dependent kinase 2, with cyclin A1 (CDK2, Homo sapiens, UniProt P24941) | enzyme activity, inhibitor | 1 µM | remaining activity | 78.5% |
| Cc1cc(NC(=O)c2cccc3cc(-c4cccc5[nH]nc(N)c45)ccc23)ccc1F | CDK2 with cyclin A | enzyme activity, inhibitor | 0.1 µM | activity vs control | 100% |
| Cn1c2c(Cl)c(Cl)ccc2c2cc[nH]c(=O)c21 | CDK2 | thermal stability, DSF | 10 µM | ΔTm | 0.6 °C |
| CC(C)CC(=O)N1CCc2nc(-c3ccc(Br)cc3)nc(N(C)Cc3ccccc3)c2C1 | CDK2 | cell-free assay, competition with immobilised ligand | 0.1 µM | remaining binding | 80% |
| Nc1ncnc2occ(-c3ccc(NC(=O)Nc4cc(C(F)(F)F)ccc4F)cc3)c12 | CDK2 | cell-free assay, inhibitor | 20 µM | remaining signal | 0.1% |
